Assay results from ChEMBL document CHEMBL5096186, “Design, Synthesis, and Biological Evaluation of Novel Pyrimido[4,5-b]indole Derivatives Against Gram-Negative Multidrug-Resistant Pathogens” (J Med Chem, 2021).
pIC50: −log10 of the molar value. In brackets after ≈: the same amount, converted by molar mass.

Legend:
[1] = system: Escherichia coli; assay: Antibacterial activity against ESBL-producing multidrug resistant Escherichia coli assessed as reduction in bacterial growth incubated for 18 to 20 hrs by CLSI based microdilution method; assay type: functional; conditions: time 18-20 hrs
In short: (§1)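 Broth microdilution per CLSI. Compounds dissolved in DMSO (levofloxacin and meropenem in water) as 64 μg/mL stock, then serial twofold dilutions in broth giving 64 to 0.008 μg/mL. […] Clinical isolates tested as several strains per group; racemic GP-1 served as positive control; values given as MIC ranges.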

[2] = system: Escherichia coli; assay: Antibacterial activity against multidrug resistant wild type Escherichia coli ATCC BAA-2340 assessed as reduction in bacterial growth incubated for 18 to 20 hrs by CLSI based microdilution method; assay type: functional; conditions: time 18-20 hrs; in short: as §1
[3] = system: Escherichia coli; assay: Antibacterial activity against multidrug resistant wild type Escherichia coli NCTC 13353 assessed as reduction in bacterial growth incubated for 18 to 20 hrs by CLSI based microdilution method; assay type: functional; conditions: time 18-20 hrs; in short: as §1
[4] = system: Klebsiella pneumoniae; assay: Antibacterial activity against KPC2-producing multidrug resistant Klebsiella pneumoniae assessed as reduction in bacterial growth incubated for 18 to 20 hrs by CLSI based microdilution method; assay type: functional; conditions: time 18-20 hrs; in short: as §1
[5] = system: Klebsiella pneumoniae; assay: Antibacterial activity agains wild type Klebsiella pneumoniae ATCC BAA-1705 assessed as reduction in bacterial growth incubated for 18 to 20 hrs by CLSI based microdilution method; assay type: functional; conditions: time 18-20 hrs
In short: (§2)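 CLSI broth microdilution. Compounds in DMSO (levofloxacin and meropenem in water), serial twofold dilutions in broth, 64 to 0.008 μg/mL. […] Results reported as MIC ranges across strains.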

[6] = system: Klebsiella pneumoniae; assay: Antibacterial activity agains wild type Klebsiella pneumoniae ATCC BAA-2470 assessed as reduction in bacterial growth incubated for 18 to 20 hrs by CLSI based microdilution method; assay type: functional; conditions: time 18-20 hrs; in short: as §1
[7] = system: Acinetobacter baumannii; assay: Antibacterial activity agains OXA23-producing multidrug resistant Acinetobacter baumannii assessed as reduction in bacterial growth incubated for 18 to 20 hrs by CLSI based microdilution method; assay type: functional; conditions: time 18-20 hrs; in short: as §1
[8] = system: Acinetobacter baumannii; assay: Antibacterial activity against wild type Acinetobacter baumannii NCTC 13304 assessed as reduction in bacterial growth incubated for 18 to 20 hrs by CLSI based microdilution method; assay type: functional; conditions: time 18-20 hrs; in short: as §1
[9] = system: Pseudomonas aeruginosa; assay: Antibacterial activity against IMP4-producing multidrug resistant Pseudomonas aeruginosa assessed as reduction in bacterial growth incubated for 18 to 20 hrs by CLSI based microdilution method; assay type: functional; conditions: time 18-20 hrs; in short: as §1
[10] = system: Pseudomonas aeruginosa; assay: Antibacterial activity against wild type Pseudomonas aeruginosa ATCC 27853 assessed as reduction in bacterial growth incubated for 18 to 20 hrs by CLSI based microdilution method; assay type: functional; conditions: time 18-20 hrs; in short: as §2
[11] = Metabolic stability in rat liver microsome assessed as elimination half life at 0.1 uM in presence of NADPH incubated upto 60 mins by LC-MS/MS analysis; assay type: ADME; conditions: liver microsomes, read-out: beta t1/2
In short: (§3)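 Compound at 0.1 μM final, in 0.01% DMSO with 0.005% BSA. Incubated with rat or human liver microsomes at 0.33 mg/mL in 0.1 M Tris-HCl, pH 7.4, with 5 mM MgCl₂ and 1 mM NADPH, at 37 °C. Samples at 0, 7, 17, 30 and 60 min quenched with cold methanol and analysed by LC-MS/MS. Half-life, Cl_int and MF% derived as previously described.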

[12] = Metabolic stability in human liver microsome assessed as elimination half life at 0.1 uM in presence of NADPH incubated upto 60 mins by LC-MS/MS analysis; assay type: ADME; conditions: liver microsomes, read-out: beta t1/2; in short: as §3
[13] = Metabolic stability in rat liver microsome assessed as intrinsic clearance at 0.1 uM in presence of NADPH incubated upto 60 mins by LC-MS/MS analysis; assay type: ADME; conditions: microsomes, 1 h; in short: as §3
[14] = Metabolic stability in human liver microsome assessed as intrinsic clearance at 0.1 uM in presence of NADPH incubated upto 60 mins by LC-MS/MS analysis; assay type: ADME; conditions: microsomes, 1 h; in short: as §3
[15] = Metabolic stability in rat liver microsome assessed as metabolic bioavailability at 0.1 uM in presence of NADPH incubated upto 60 mins by LC-MS/MS analysis; assay type: ADME; conditions: liver microsomes; in short: as §3
[16] = Metabolic stability in human liver microsome assessed as metabolic bioavailability at 0.1 uM in presence of NADPH incubated upto 60 mins by LC-MS/MS analysis; assay type: ADME; conditions: liver microsomes; in short: as §3
[17] = AUC (0 to infinity) in Sprague-Dawley rat at 5 mg/kg, iv measured upto 24 hrs by LC-MS/MS analysis; assay type: ADME, organism-based; design: time < 24 hrs, dose 5 mg/kg, route iv; conditions: in vivo
In short: (§4)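 Male Sprague-Dawley rats, n = 3 per group, single intravenous dose. For 4 mg/kg: 180–280 g rats, vehicle 5% DMSO + 5% EtOH + 40% PEG300 + 50% saline, blood from the retrobulbar vein at 0.05–24 h. For 5 and 20 mg/kg: 180–300 g rats, vehicle 5% DMSO + 5% solutol + 90% saline, sampled at 0.083–24 h. Plasma quantified by LC/MS/MS. Parameters from mean plasma concentration by noncompartmental analysis; values are mean ± standard deviation.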

[18] = Elimination half life in Sprague-Dawley rat at 5 mg/kg, iv measured upto 24 hrs by LC-MS/MS analysis; assay type: ADME, organism-based; conditions: in vivo, read-out: beta t1/2 (converted); in short: as §4
[19] = MRT in Sprague-Dawley rat at 5 mg/kg, iv measured upto 24 hrs by LC-MS/MS analysis; assay type: ADME, organism-based; conditions: in vivo; in short: as §4
[20] = Clearance in Sprague-Dawley rat at 5 mg/kg, iv measured upto 24 hrs by LC-MS/MS analysis; assay type: ADME, organism-based; conditions: in vivo; in short: as §4
[21] = Volume of distribution at the steady state in Sprague-Dawley rat at 5 mg/kg, iv measured upto 24 hrs by LC-MS/MS analysis; assay type: ADME, organism-based; conditions: in vivo, read-out: Vdss; in short: as §4
[22] = system: Staphylococcus aureus; assay: Antibacterial activity against methicillin-sensitive Staphylococcus aureus strains 15 1 to 4 assessed as reduction in bacterial growth incubated for 18 to 20 hrs by CLSI based microdilution method; assay type: functional; conditions: time 18-20 hrs; in short: as §1
[23] = system: Staphylococcus epidermidis; assay: Antibacterial activity against methicillin-sensitive Staphylococcus epidermidis strains 15 1 to 4 assessed as reduction in bacterial growth incubated for 18 to 20 hrs by CLSI based microdilution method; assay type: functional; conditions: time 18-20 hrs; in short: as §1
[24] = system: Escherichia coli; assay: Antibacterial activity against ESBL-producing Escherichia coli ATCC 35218 strains 15 1 to 3 assessed as reduction in bacterial growth incubated for 18 to 20 hrs by CLSI based microdilution method; assay type: functional; conditions: time 18-20 hrs; in short: as §2
[25] = system: Escherichia coli; assay: Antibacterial activity against Escherichia coli ATCC 35218 strains 15 1 to 3 assessed as reduction in bacterial growth incubated for 18 to 20 hrs by CLSI based microdilution method; assay type: functional; conditions: time 18-20 hrs; in short: as §2
[26] = system: Pseudomonas aeruginosa; assay: Antibacterial activity against multidrug resistant Pseudomonas aeruginosa strains 15 1 to 3 assessed as reduction in bacterial growth incubated for 18 to 20 hrs by CLSI based microdilution method; assay type: functional; conditions: time 18-20 hrs; in short: as §1
[27] = biological target: hERG (KCNH2) potassium channel (Homo sapiens, UniProt Q12809); assay: Inhibition of hERG potassium channel assessed as maximum inhibition rate at 40 uM at -80 mV holding potential incubated for 120 seconds by whole cell-automated voltage clamp analysis assay relative to control; assay type: toxicity; conditions: time 120 sec
Sequence of hERG (KCNH2) potassium channel (Q12809 whole entry): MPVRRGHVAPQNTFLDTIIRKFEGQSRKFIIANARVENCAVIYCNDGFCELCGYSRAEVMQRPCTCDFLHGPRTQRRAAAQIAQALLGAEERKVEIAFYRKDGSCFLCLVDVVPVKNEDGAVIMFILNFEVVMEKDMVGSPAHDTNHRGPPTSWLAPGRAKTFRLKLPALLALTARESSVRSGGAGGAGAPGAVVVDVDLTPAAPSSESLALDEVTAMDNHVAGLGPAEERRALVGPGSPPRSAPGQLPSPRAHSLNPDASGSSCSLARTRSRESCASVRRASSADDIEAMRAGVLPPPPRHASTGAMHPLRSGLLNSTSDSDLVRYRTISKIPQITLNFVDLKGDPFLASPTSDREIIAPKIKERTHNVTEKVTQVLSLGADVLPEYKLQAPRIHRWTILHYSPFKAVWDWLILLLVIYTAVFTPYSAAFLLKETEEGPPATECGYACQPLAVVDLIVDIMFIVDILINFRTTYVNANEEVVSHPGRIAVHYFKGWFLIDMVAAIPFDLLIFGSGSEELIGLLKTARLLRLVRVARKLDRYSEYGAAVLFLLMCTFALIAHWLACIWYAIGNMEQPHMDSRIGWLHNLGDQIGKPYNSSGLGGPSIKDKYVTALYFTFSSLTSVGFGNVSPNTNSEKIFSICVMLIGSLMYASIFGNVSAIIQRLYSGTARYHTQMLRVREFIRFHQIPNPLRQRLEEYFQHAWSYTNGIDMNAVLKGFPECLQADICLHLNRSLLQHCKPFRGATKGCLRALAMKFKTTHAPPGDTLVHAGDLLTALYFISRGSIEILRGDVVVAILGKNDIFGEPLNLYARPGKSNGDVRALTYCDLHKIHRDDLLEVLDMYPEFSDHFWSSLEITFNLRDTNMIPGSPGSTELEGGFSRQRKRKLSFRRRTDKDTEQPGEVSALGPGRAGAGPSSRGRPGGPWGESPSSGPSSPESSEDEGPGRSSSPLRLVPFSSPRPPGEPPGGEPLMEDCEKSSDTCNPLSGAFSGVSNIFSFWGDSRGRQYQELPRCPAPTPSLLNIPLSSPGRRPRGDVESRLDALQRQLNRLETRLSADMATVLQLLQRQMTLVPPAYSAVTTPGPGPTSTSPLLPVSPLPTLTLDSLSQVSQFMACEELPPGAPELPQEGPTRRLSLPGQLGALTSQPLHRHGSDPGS
In short: (§5)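 Automated whole-cell patch clamp, holding potential −80 mV. Voltage protocol applied every 20 s. Baseline set with external solution containing 0.1% DMSO and stabilised 3 min. Compound applied until steady state, at least 3 min, then washout. Maximum tested concentration 40 μM, or 3 μM for cisapride as positive control.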

[28] = biological target: Voltage-gated inwardly rectifying potassium channel KCNH2 (Homo sapiens, UniProt Q12809); assay: Inhibition of hERG potassium channel assessed as […] at -80 mV holding potential incubated for 120 seconds by whole cell-automated voltage clamp analysis assay; assay type: toxicity; in short: as §5
Sequence of Voltage-gated inwardly rectifying potassium channel KCNH2 (Q12809 whole entry): as above

[29] = Cytotoxicity against human L02 cells assessed as cell viability measured for 48 hrs by CCK-8 assay; assay type: toxicity, cell-based
In short: (§6)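 Cells seeded at 1 × 10⁴ per well and grown for 48 h. Then exposed to test articles at 1–200 μM for another 48 h (n = 6). Viability by CCK-8 added for 2 h, absorbance read at 450 nm. CC50 calculated and reported as the mean.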

[30] = Cytotoxicity against human HEK293 cells assessed as cell viability measured for 48 hrs by CCK-8 assay; assay type: toxicity, cell-based; in short: as §6

Compound | MIC [1] | MIC [2] | MIC [3] | MIC [4] | MIC [5] | MIC [6] | MIC [7] | MIC [8] | MIC [9] | MIC [10] | further results
[2H]C([2H])([2H])Nc1cc(F)cc2c1[nH]c1nc(Oc3cnc(C)nc3)nc(N3CC(=C(C)[C@@H](C)N)C3)c12 | 0.5 µg/mL (≈ 1.11 µM) | 0.25 µg/mL (≈ 0.554 µM) | 0.125 µg/mL (≈ 0.277 µM) | 1 µg/mL (≈ 2.21 µM) | 4 µg/mL (≈ 8.86 µM) | 2 µg/mL (≈ 4.43 µM) | 0.25 µg/mL (≈ 0.554 µM) | 0.25 µg/mL (≈ 0.554 µM) | 4 µg/mL (≈ 8.86 µM) | 2 µg/mL (≈ 4.43 µM) | half-life at 0.1 µM [11]: 9.8 min; half-life at 0.1 µM [12]: 2.98 h; CLH [13]: 215 mL/min/g; CLH [14]: 11.7 mL/min/g; Fh at 1 h, 0.1 µM [15]: 17.2%; Fh at 1 h, 0.1 µM [16]: 62.6%; AUC(0-inf) [17]: 634 ng·h/mL; half-life [18]: 6.5 h; MRT [19]: 5.6 h; clearance [20]: 132 mL/min/kg; Vd [21]: 44.5 L/kg
C=CCC(CN)=C1CN(c2nc(Oc3cnc(C)nc3)nc3[nH]c4c(NC)cc(F)cc4c23)C1 | 0.5 µg/mL (≈ 1.09 µM) | 0.5 µg/mL (≈ 1.09 µM) | 0.25 µg/mL (≈ 0.543 µM) | 2 µg/mL (≈ 4.34 µM) | 4 µg/mL (≈ 8.69 µM) | 2 µg/mL (≈ 4.34 µM) | 0.25 µg/mL (≈ 0.543 µM) | 0.25 µg/mL (≈ 0.543 µM) | 8 µg/mL (≈ 17.4 µM) | 4 µg/mL (≈ 8.69 µM) | MIC [22]: < 0.008 µg/mL; MIC [23]: < 0.008 µg/mL; MIC [24]: 0.125 µg/mL (≈ 0.271 µM); MIC [25]: 0.06 µg/mL (≈ 0.13 µM); MIC [26]: 1 µg/mL (≈ 2.17 µM); inhibition at 2 min, 40 µM [27]: 49.1%; pIC50 [28]: < 4.40; CC50 at 48 h [29]: 6.99 µM; CC50 at 48 h [30]: 29 µM
